From PubChem
Rows were chosen to be rich in hits. Some 2.3% of all compounds tested hit in one or more screens of this group.
LMPTP block – blocks human LMPTP phosphatase; recombinant LMPTP-A, OMFP fluorogenic substrate, fluorescence intensity; 360,000 tested, 0.22% active; P24666; inhibition, % at 20 µM;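 active = compounds that cut the enzyme signal by at least half of the control window in the single-dose screen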
Target sequence (P24666 whole entry, looked up): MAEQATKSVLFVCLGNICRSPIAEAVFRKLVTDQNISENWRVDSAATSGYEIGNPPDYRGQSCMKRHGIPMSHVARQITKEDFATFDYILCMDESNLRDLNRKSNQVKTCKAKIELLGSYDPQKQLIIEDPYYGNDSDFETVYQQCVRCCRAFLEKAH
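Test system: LMPTP-A phosphatase enzyme. Amount: LMPTP-A at 0.625 nM final in the reaction. Reagent: OMFP substrate, 400 µM final. Times: 50 min at room temperature. Signal: endpoint fluorescence intensity from OMFP dephosphorylation. Read-out basis: % inhibition. Benchmarks: no-enzyme and uninhibited controls.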
DNMT1 block – inhibitors of human DNMT1 | 360,000 tested, 0.83% active | DNMT1 molecular beacon, Hinp1I cleavage, fluorescence | inhibition (reported as % activation of signal), % at 10 µM | P26358 | AID 588458; in the data active = inhibition above about 50%
Rpn11 block – inhibitors of human proteasome Rpn11; O00487; human 26S proteasome, Ub4-pepOG fluorescence polarization; 20S core pre-blocked with epoxomicin; inhibition, % at 20 µM; 360,000 tested, 0.59% active; AID 588493;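 active = inhibition at 20 µM, scaled to each plate's controls, above about 33%, limit read from the data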
Target sequence (O00487 whole entry, looked up): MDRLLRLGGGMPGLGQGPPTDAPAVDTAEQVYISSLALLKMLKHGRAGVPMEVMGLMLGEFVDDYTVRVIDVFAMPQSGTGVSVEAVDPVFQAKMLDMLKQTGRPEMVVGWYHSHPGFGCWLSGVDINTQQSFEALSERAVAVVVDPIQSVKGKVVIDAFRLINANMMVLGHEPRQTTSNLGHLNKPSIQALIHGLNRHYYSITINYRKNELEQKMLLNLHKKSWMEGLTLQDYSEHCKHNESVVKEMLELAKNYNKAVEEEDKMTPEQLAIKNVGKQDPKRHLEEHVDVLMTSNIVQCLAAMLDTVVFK
SUMO1-SIM PPI – alters human SUMO1 binding to SIM partners | 360,000 tested, 0.33% active | SUMO1 binding to a labelled peptide, TR-FRET, 1 h | AID 602429 | P63165 | inhibition, % at 20 µM; in the data active = inhibition above about 37%
Scp-1 inhibitor – blocks human Scp-1 phosphatase activity | Q9GZU7 | Recombinant Scp1, phosphopeptide, malachite green phosphate absorbance | inhibition, % at 20 µM | 340,000 tested, 0.88% active | AID 493091;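 active = inhibition above about 50% at 20 µM, limit read from the data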
Target sequence (Q9GZU7 76-261 limits assumed): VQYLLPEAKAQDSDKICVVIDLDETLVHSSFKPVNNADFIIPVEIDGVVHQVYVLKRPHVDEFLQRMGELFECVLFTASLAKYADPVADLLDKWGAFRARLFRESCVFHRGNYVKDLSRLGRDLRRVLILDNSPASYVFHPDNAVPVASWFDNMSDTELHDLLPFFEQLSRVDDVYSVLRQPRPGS
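Test system: SCP-1 phosphatase catalytic domain, residues 76-261 | Compound dosing: One concentration, 20 µM, with 1.0% DMSO | Schedule: 45 min room-temperature reaction, 5 min colour, 30 min stabiliser | Detection: Absorbance at 630 nm | Read-out basis: % inhibition of SCP-1 phosphate liberation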
STEP block – inhibitors of human striatal-enriched phosphatase STEP. recombinant STEP, OMFP fluorogenic substrate, fluorescence. inhibition, % at 20 µM. 360,000 tested, 0.25% active. AID 588621;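 active = inhibition at 20 µM, scaled per plate between control wells, above about 37%, limit read from the data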
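System: STEP phosphatase, cell-free reaction; Buffer or medium: Bis-Tris pH 6.0 buffer with DTT, detergent; Incubation: 20 min at room temperature, dark; Measured by: fluorescence, 480/540 nm.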
Scp-1 conf – confirmation of human Scp-1 phosphatase inhibitors; 2,500 tested, 61% active; recombinant SCP-1 catalytic domain, phosphate release, malachite green absorbance; inhibition, % at 20 µM; AID 540281; shares compounds with Scp-1 inhibitor
Scp-1 MG ctr – counter-screen for Scp-1 inhibitors: colorimetric interference; apparent inhibition (interference), % at 20 µM; shares compounds with Scp-1 inhibitor; AID 540313; 2,500 tested, under 10 active; Colorimetric interference counterscreen, malachite green absorbance 630 nm;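 note: compounds added after enzyme reaction finished so only phosphate colour detection is probed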
Scp1 DSF – Scp-1 (human) binding by thermal shift. shares compounds with Scp-1 inhibitor. Recombinant SCP1, Sypro Orange thermal shift Tm. thermal shift relative to vanadate control, % at 40 µM. 1,500 tested, 25% active;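 active = substances whose mean melting-temperature shift, as a percentage of the reference inhibitor's shift, reaches about 5.3%, limit read from the data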
A number is an active result; . = inactive; / = no result given.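 Rule for the calls, unless noted: active = inhibition of at least 30% at 20 µM; inactive = the rest.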

SMILES | LMPTP block | DNMT1 block | Rpn11 block | SUMO1-SIM PPI | Scp-1 inhibitor | STEP block | Scp-1 conf | Scp-1 MG ctr | others
O=C(Nc1cccc(S(=O)(=O)NC2=NCCCCC2)c1)C1COc2ccccc2O1 (configuration not stated) | . | . | . | . | 50 | . | 65 | . | Scp1 DSF=.
Cc1ccc(C)c(NC(=O)CSc2sc3c(O)cc(=O)[nH]c3c2C#N)c1 | . | . | . | . | 60 | . | 67 | . | Scp1 DSF=11
CC1CCN(C(=O)CCc2ccc(S(=O)(=O)NC(C)C)cc2)CC1 | . | . | . | . | 66.6 | . | . | .
CC(=O)c1ccc(NC(=O)CSc2ccc3nnc(-c4cccnc4)n3n2)cc1 | . | . | . | . | . | . | / | /
COc1ccc(S(=O)(=O)NNC(=O)Cc2csc(C)n2)cc1[N+](=O)[O-] | . | . | . | . | 60.2 | . | 64.2 | . | Scp1 DSF=.
Cc1cc([N+](=O)[O-])cc(/C=N\NC(=O)C2COc3ccccc3O2)c1O (configuration not stated) | . | . | . | . | . | . | / | /
CC(=O)N1CCN(S(=O)(=O)c2cccc(C(=O)NNC(=O)c3ccc(Br)cc3)c2)CC1 | . | . | . | . | . | . | / | /
CCCCOC(=O)Cn1c(=O)oc2ccc(C)cc21 | . | . | . | . | . | . | / | /
CCCCOc1ccc(C(=O)NNC(=O)C2C3C=CC(C3)C2C(=O)O)cc1 (configuration not stated) | . | . | . | . | . | . | / | /
O=S1(=O)N=C(N2CCc3ccccc3C2)c2ccccc21 | . | . | . | . | 76.0 | . | . | .
CC(=O)Nc1ccc(N=Cc2nc(-c3ccc(C)cc3)oc2O)cc1 | . | . | . | . | 76 | . | . | .
O=[N+]([O-])c1ccc(C(=S)N2CCCC2)cc1 | . | . | . | . | . | . | / | /
CC(=O)c1ccc(C(=O)Nc2nnc(-c3ccc(Cl)cc3)o2)cc1 | . | . | . | . | 54 | . | 43 | . | Scp1 DSF=.
Oc1ccc(C=Nc2ccc(N3CCOCC3)cc2)c(O)c1 | . | . | . | . | 52.4 | . | 45.0 | . | Scp1 DSF=.
C[C@H](CO)N1C[C@H](C)[C@@H](CN(C)Cc2ccc3c(c2)OCO3)Oc2ccc(NS(C)(=O)=O)cc2C1=O | . | . | . | . | . | . | / | /
COc1ccccc1NC(=O)NCCN1CCNC1=O | . | . | . | . | . | . | . | .
O=S(=O)(c1ccc(Br)s1)N1CCN(c2ccc(F)cc2)CC1 | . | . | . | . | . | . | / | /
O=C(CCc1nc2ccccc2c(=O)[nH]1)NNC(=O)c1cccc(Cl)c1 | . | . | . | . | 62 | . | . | .
COc1ccc(NC(=O)c2cc3ccccc3o2)cc1S(=O)(=O)N1CCCCC1 | . | . | . | . | . | . | / | /
O=C(COC(=O)c1cncc(Br)c1)NCc1cccs1 | . | . | . | . | . | . | / | /
COc1ccccc1NC(=O)NCCN1CCCCC1 | . | . | . | . | . | . | / | /
Cc1ccc(S(=O)(=O)N2CCOCC2)cc1C(=O)N(Cc1nnc(-c2ccccc2Cl)o1)C1CC1 | . | . | . | . | . | . | / | /
CC(=O)c1ccccc1N(C(=O)Cn1nnc2ccccc21)C(C(=O)NCC1CCCO1)c1ccc(N2CCOCC2)cc1 (configuration not stated) | . | . | . | . | . | . | / | /
Cc1ccc2c(C)nc(Nc3nc(CSc4nnnn4-c4ccccc4)cc(=O)[nH]3)nc2c1 | . | . | . | . | . | . | / | /
Cc1ccc(-c2cc(C(=O)Nc3sc4c(c3C(=O)NCc3ccco3)CCC4)[nH]n2)c(O)c1 | . | . | . | . | . | . | / | /
SMILES | LMPTP block | DNMT1 block | Rpn11 block | SUMO1-SIM PPI | Scp-1 inhibitor | STEP block | Scp-1 conf | Scp-1 MG ctr | others
Cc1nnc(NC(=O)COc2ccc3c(C)cc(=O)oc3c2)s1 | . | . | . | . | 70.8 | . | 65.1 | . | Scp1 DSF=.
COc1ccc(CNC(=O)CSc2nnc3c(n2)[nH]c2ccc(OC)cc23)cc1 | . | . | . | . | 64.8 | . | 69.7 | . | Scp1 DSF=.
Cc1cc(C(=O)COc2ccc3ccc(=O)oc3c2)c(C)n1Cc1cccs1 | . | . | . | . | 66 | . | 53 | . | Scp1 DSF=.
CCOC(=O)c1c(NC(=O)CSc2nnc(-c3c[nH]c4ccccc34)n2C)sc2c1CCCC2 | . | . | . | . | 53 | . | 32 | . | Scp1 DSF=.
CC(=O)c1ccc(NC(=O)CCS(=O)(=O)c2ccc3c(c2)n(C)c(=O)c(=O)n3C)cc1 | . | . | . | . | 71 | . | 31 | . | Scp1 DSF=.
CCc1cccc(CC)c1NC(=S)Nc1ccccc1 | . | . | . | . | . | . | / | /
Cc1ccc(S(=O)(=O)NC(C)CCc2ccccc2)cc1C(N)=O (configuration not stated) | . | . | . | . | . | . | . | .
CCOC(=O)C1=C(C)NC(C)=C(C(=O)OCC)C1c1ccc(Br)o1 | . | . | . | . | . | . | / | /
NC(=O)C1CCN(C(=O)CCC(=O)N2CCOc3ccc(Cl)cc32)CC1 | . | . | . | . | . | . | / | /
Cc1ccc(-c2nc(NCc3ccc(F)cc3)n(S(C)(=O)=O)n2)cc1 | . | . | . | . | . | . | / | /
C[n+]1ccccc1/C=C/c1ccc(F)c(F)c1 | . | . | . | . | 101.8 | . | . | .
O=C(Nc1nccs1)c1ccc2nccnc2c1 | . | . | . | . | 51.7 | . | 62.6 | . | Scp1 DSF=.
C=CCOc1c(Br)cc(/C=N/n2c(CC)n[nH]c2=S)cc1Br | . | . | . | . | 72 | . | . | .
Cc1ccc(Cl)cc1NC(=O)Nc1c(C)n(C)n(-c2ccccc2)c1=O | . | . | . | . | 76 | . | . | .
CCNc1nc(NCC)n2c(SCC(=O)Nc3cccc(F)c3)nnc2n1 | . | . | . | . | . | . | / | /
CCC1CCc2sc(C(=O)OCC(=O)N(CCOC)c3c(N)n(Cc4ccccc4)c(=O)[nH]c3=O)cc2C1 (configuration not stated) | . | . | . | . | . | . | / | /
